ABCG2 inh = blocks JC-1 efflux by human ABCG2 transporter. Q9UNQ0. IgMXP3 cells, flow cytometry. inhibition, % at 6.6 µM. hit rate 0.1% among 190,000;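 active means inhibition above 80%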;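 further: 0% = DMSO and 100% = nicardipine control wells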
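Test system: IgMXP3 (ABCG2) plus far-red-tagged CCRF-Adr (ABCB1) cells. Reagent: JC-1 dye as substrate. Timing: 10 min exposure at 25 °C with rotation, no wash. Measured by: flow cytometric JC-1 green MFI at 530 nm. Read-out: percent efflux inhibition, scaled nicardipine 100% to DMSO 0%. Control set: nicardipine and DMSO wells.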
Avidin bead fluor = compound fluoresces at 488/530 nm on avidin beads. fluorescence (KMESF) at 10 µM. compound fluorescence 488/530 nm, flow cytometry; active compounds read high. hit rate 0.38% among 220,000. AID 1775; in the data active means fluorescence above about 47
GSH bead fluor = GSH bead compound fluorescence profile. AID 1776. hit rate 0.25% among 190,000. fluorescence (KMESF) at 10 µM. GSH beads flow cytometry, compound fluorescence 488/530 nm; active compounds read high; in the data active means fluorescence above about 89;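 further: glutathione beads carrying GST-tagged Bcl family fusion proteins plus one bare bead set; values are compound well signal with DMSO vehicle wells as background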
PKD1 inh = blocks activity of human protein kinase D1; Q15139; PKD1 kinase fluorescence polarization assay; inhibition, % (test concentration not listed); hit rate 0.056% among 200,000
ABCB1 block = inhibitors of human ABCB1 transporter, ABCG2 counter-screen | hit rate 0.067% among 190,000 | CCRF-Adr cells, JC-1 efflux, flow cytometry | inhibition, % at 6.6 µM; in the data active means inhibition above about 40%;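 further: 0% = vehicle and 100% = reference inhibitor; higher value means more JC-1 retained so stronger ABCB1 efflux block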
Lmaj promast = Leishmania major promastigote growth inhibition; AID 1063; Leishmania major promastigotes, resazurin fluorescence viability; inhibition, % at 10 µM; hit rate 9% among 200,000;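 further: promastigotes grown with compound for 44 hours at 28 °C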
Starred values were filed as active, the others as inactive; / = not tested or not shown. Only a selection was taken, and hits are over-represented in it overall. Unless noted, no stated cut-off is given here; in the data, active means inhibition above about 50%; inactive means the rest.

SMILES	ABCG2 inh	Avidin bead fluor	GSH bead fluor	PKD1 inh	ABCB1 block	Lmaj promast
N#Cc1c(N2CCCCC2)nc(N2CCCCC2)c2c1CCN(Cc1ccccc1)C2	4	35	14	-8	1	100*
COCCNC(=S)N1CCCC(CO)C1 (centres undefined)	1	12	21	2	0	-8
CCCCN=C1CC(C)(C)CC(=O)/C1=C(/O)CCC	/	7	/	/	/	/
O=C(Cc1ccc([N+](=O)[O-])cc1)Nc1ccc(Cl)cc1	2	11	14	-8	0	4
Cc1ccc(S(=O)(=O)N(Cc2ccccc2)c2ccccc2C(=O)NCc2cccnc2)cc1	1	15	16	-8	1	64*
CCOC(=O)c1c(-c2ccccc2)csc1NC(=O)C(C)NCCCN1CCOCC1 (centres undefined)	5	11	16	0	3	27
Cc1ccccc1NC(=O)C(=O)NC(C)CCc1ccccc1 (centres undefined)	14	15	6	-6	0	34
COc1cccc(OC)c1C(=O)Nc1cc(C)nn1-c1nc2ccccc2[nH]1	4	13	11	-3	1	66*
O=C(NCC(c1cccnc1)N1CCOCC1)c1cccs1 (centres undefined)	0	15	48	-7	0	-6
CCN(CC)S(=O)(=O)c1ccc(N2CCOCC2)c(NC(=O)Cc2ccccc2F)c1	36	11	9	-6	26	71*
O=C(NC(=S)Nc1ccc2c(c1)OCCO2)c1cccc(Br)c1	0	9	11	-5	0	68*
CC1(C)CC(C(CC(=O)N2CCCC2)Cc2ccccc2)CCO1 (centres undefined)	/	6	/	/	/	/
O=C(c1ccc(-c2ccccc2)cc1)C1CCCN(C(=O)c2ccncc2)C1 (centres undefined)	4	10	12	-7	1	17
O=C(CN1N=C(c2ccccc2)CCC1=O)NCCCN1CCc2ccccc2C1	3	10	16	-7	0	4
O=C(Nc1ccc(Cl)cc1)c1cc2c(cc1O)[nH]c1ccccc12	/	8	/	/	/	/
C/C(=N\NC(=O)c1cccc(S(=O)(=O)N2CCCCC2)c1)c1ccc(C)o1	10	14	14	0	0	82*
C[C@H](NC(=O)c1ccccc1)C(=O)Nc1nc(-c2ccccn2)cs1	3	26	14	-9	1	13
COc1cc(CNc2ccc(N3CCCC3)cc2)ccc1OCc1ccccc1F	-1	4	2	5	0	2
COC(=O)c1oc2ccc(Br)cc2c1NC(=O)CN1CCN(C)CC1	/	/	/	-2	/	100*
Cc1cc(C)n(-c2nc(SCCN(C)C)c3c4c(sc3n2)CCCC4)n1	2	35	18	-4	2	100*
CCN1CCN(C(=O)CSCc2nc(-c3ccc(OC)c(OC)c3)oc2C)CC1	-6	8	19	-11	-2	-1
CCN(CC)CCNC(=S)N1CCn2c(nc3ccccc32)C1	2	5	13	2	0	0
COc1cc(C(=O)NCC(c2cccnc2)N2CCN(c3ccc(F)cc3)CC2)cc(OC)c1OC (centres undefined)	2	12	12	1	0	78*
O=C(C1CCCN(S(=O)(=O)Cc2ccccc2)C1)N1CCc2ccccc21 (centres undefined)	5	6	63	-9	1	73*
c1ccc(-c2cc(-c3nnc4n3N=C(c3ccc5ccccc5c3)CS4)[nH]n2)cc1	4	33	15	-11	1	55*
SMILES	ABCG2 inh	Avidin bead fluor	GSH bead fluor	PKD1 inh	ABCB1 block	Lmaj promast
CC1(C)CC2(CCO1)OC(=O)CC2C(=O)Nc1cccc2ccccc12 (centres undefined)	2	32	25	-1	0	1
Cc1ccccc1C1C(C#N)=C2N=C(N)c3ccccc3N2C2=C1C(=O)CCC2 (centres undefined)	/	5	/	/	/	/
COc1cc(/C=C/C(=O)OCC(=O)NC(=O)NC(C)(C)C)ccc1O	/	7	/	/	/	/
Cc1cc(C)cc(NC(=O)CCn2cnc3cc(C)c(C)cc32)c1	13	8	13	-4	1	21
O=C(c1cccc(F)c1)N1C2C=CC(C2)C1(C(F)(F)F)C(F)(F)F (centres undefined)	6	9	19	-3	1	-7
O=C1c2nccnc2C(=O)N1c1ccc(F)cc1	0	22	9	-6	0	-8
O=C(CN1CCN(C(=O)C2COc3ccccc3O2)CC1)Nc1ccccc1 (centres undefined)	/	4	/	/	/	/
O=S(=O)(c1cccs1)n1nnc2ccccc21	-1	5	35	-11	0	0
Cc1c(N=C2NC(=O)/C(=C/c3cccc([N+](=O)[O-])c3)S2)c(=O)n(-c2ccccc2)n1C	3	13	10	-12	0	89*
CCOc1ccc(NC(=S)NN2C(C)CCCC2C)cc1 (centres undefined)	1	15	9	0	0	51*
Cn1c(-c2ccc3c(c2)OCO3)cnc1NCc1ccccc1Cl	13	11	17	2	1	96*
C=CCc1ccccc1OCC(=O)O	/	5	/	/	/	/
O=C(CSc1nnc(-c2cccs2)n1-c1ccccc1)NCc1ccc2c(c1)OCO2	12	14	37	-11	-1	58*
CCN(CC)C(=O)C(C)OC(=O)COc1ccc(Cl)cc1Cl (centres undefined)	29	16	9	-8	1	58*
O=C(CSc1nnc(Nc2ccccc2)s1)NN1C(=O)NC2(CCCCC2)C1=O	2	15	9	5	0	27
Cc1ccc2c(c1)c1c(n2CC(O)CNC2CCCCC2)CCCC1 (centres undefined)	1	10	13	1	2	101*
Cn1c(=O)c(C(=O)COC(=O)c2cc(-c3ccco3)nc3ccccc23)c(N)n(CC2CC2)c1=O	-8	7	13	-11	1	62*
CN(c1cccc(NC(=O)CSc2ccc(Cl)cc2)c1)S(C)(=O)=O	10	9	12	-6	1	74*
CCn1cc(C(=O)NCCCN2CCCC(C)C2)c(=O)c2cc(S(=O)(=O)N3CCc4ccccc4C3)ccc21 (centres undefined)	0	25	7	-11	0	100*
COc1ccc(NC(=O)CC2SC(=N)N(c3ccccc3)C2=O)c(OC)c1 (centres undefined)	3	-1	16	-2	0	28
O=C(Cc1ccccc1)NC(c1ccco1)c1c(O)ccc2ccccc12 (centres undefined)	-1	10	18	-7	0	22
CCCOC(=O)c1cccc(Nc2nc(-c3cccnc3)nc3ccccc23)c1	3	9	9	-8	1	56*
Cc1c(C(=O)OCC(=O)Nc2ccc(C(N)=O)cc2)cccc1[N+](=O)[O-]	3	12	13	1	1	-11
Cc1cc(C(=O)COC(=O)c2ccc(CO)cc2)c(C)n1CC1COc2ccccc2O1 (centres undefined)	22	14	11	-11	1	55*
CC(=O)c1c(C)[nH]c(C(=O)Nc2ccc(C)c(S(=O)(=O)Nc3ccc(C)cc3C)c2)c1C	/	8	/	/	/	/
CCOC(=O)c1cc(-c2ccc(OC)cc2)nc2c1c(C)nn2CCC#N	30	56*	11	4	2	6
